Measured values reported in ChEMBL document CHEMBL1177643, “Synthesis, DNA-binding ability and anticancer activity of benzothiazole/benzoxazole-pyrrolo[2,1-c][1,4]benzodiazepine conjugates” (Bioorg Med Chem, 2010).

How the values were obtained:
A-375 [1] = assay: Cell cycle arrest in human A375 cells assessed as accumulation at G2/M phase at 2 uM after 24 hrs using propidium iodide staining by flow cytometry; format: functional
In short: (§1)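 A375 cells (5×10^5) grown 24 h, then exposed to compound 24 h (DMSO control). Trypsin–EDTA harvest, fixed in ice-cold 70% ethanol at 4 °C 30 min, RNase A 37 °C 30 min, propidium iodide staining. DNA content measured by flow cytometry on 20,000 events, gated as sub-G1/G0, G1, S and G2/M.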

HOP-92 = assay: Growth inhibition of human HOP92 cells after 48 hrs by sulforhodamine B assay; format: functional; conditions: HOP-92, 48 h
In short: (§2)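 Panel of 60 human cancer cell lines; for each compound, dose–response curves per cell line measured at a minimum of five concentrations at 10-fold dilutions. Cells exposed continuously to drug for 48 h, and growth was read out by sulforhodamine B staining.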

CCRF-CEM = assay: Growth inhibition of human CCRF-CEM cells after 48 hrs by sulforhodamine B assay; format: functional
In short: (§3)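 Dose–response in each cell line over at least five concentrations at 10-fold dilutions, with 48 h continuous exposure and sulforhodamine B read-out.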

SK-MEL-28 = assay: Growth inhibition of human SK-MEL-28 cells after 48 hrs by sulforhodamine B assay; format: functional; conditions: SK-MEL-28, 48 h; in short: as §2
Malme-3M = assay: Growth inhibition of human MALME-3M cells after 48 hrs by sulforhodamine B assay; format: functional; in short: as §2
HCT-15 = assay: Growth inhibition of human HCT15 cells after 48 hrs by sulforhodamine B assay; format: functional; conditions: HCT-15, 48 h; in short: as §2
UACC-62 = assay: Growth inhibition of human UACC62 cells after 48 hrs by sulforhodamine B assay; format: functional; conditions: UACC-62, 48 h; in short: as §2
SF-268 = assay: Growth inhibition of human SF268 cells after 48 hrs by sulforhodamine B assay; format: functional; conditions: SF-268, 48 h; in short: as §2
SNB-19 = assay: Growth inhibition of human SNB19 cells after 48 hrs by sulforhodamine B assay; format: functional; conditions: SNB-19, 48 h; in short: as §2
T47D = assay: Growth inhibition of human T47D cells after 48 hrs by sulforhodamine B assay; format: functional; in short: as §2
NCI-H522 = assay: Growth inhibition of human NCI-H522 cells after 48 hrs by sulforhodamine B assay; format: functional; conditions: NCI-H522, 48 h; in short: as §2
KM12 = assay: Growth inhibition of human KM12 cells after 48 hrs by sulforhodamine B assay; format: functional; conditions: KM12, 48 h; in short: as §2
SN12C = assay: Growth inhibition of human SN12C cells after 48 hrs by sulforhodamine B assay; format: functional; in short: as §2
BT-549 = assay: Growth inhibition of human BT549 cells after 48 hrs by sulforhodamine B assay; format: functional; conditions: BT-549, 48 h; in short: as §3
EKVX = assay: Growth inhibition of human EKVX cells after 48 hrs by sulforhodamine B assay; format: functional; in short: as §3
CAKI-1 = assay: Growth inhibition of human Caki1 cells after 48 hrs by sulforhodamine B assay; format: functional; conditions: CAKI-1, 48 h; in short: as §3
UO-31 = assay: Growth inhibition of human UO31 cells after 48 hrs by sulforhodamine B assay; format: functional; conditions: UO-31, 48 h; in short: as §2
A-375 [2] = assay: Cell cycle arrest in human A375 cells assessed as accumulation at S phase at 2 uM after 24 hrs using propidium iodide staining by flow cytometry; format: functional; in short: as §1
ACHN = assay: Growth inhibition of human ACHN cells after 48 hrs by sulforhodamine B assay; format: functional; in short: as §3
SR = assay: Growth inhibition of human SR cells after 48 hrs by sulforhodamine B assay; format: functional; in short: as §2
COLO 205 = assay: Growth inhibition of human COLO205 cells after 48 hrs by sulforhodamine B assay; format: functional; conditions: COLO 205, 48 h; in short: as §3
Calf thymus DNA = assay: Binding affinity to calf thymus duplex-form DNA assessed as melting temperature at 1:5 compound/DNA ratio after 18 hrs; format: nucleic-acid assay; conditions: Bos taurus
SF-295 = assay: Growth inhibition of human SF295 cells after 48 hrs by sulforhodamine B assay; format: functional; conditions: SF-295, 48 h; in short: as §2
HT-29 = assay: Growth inhibition of human HT-29 cells after 48 hrs by sulforhodamine B assay; format: functional; conditions: HT-29, 48 h; in short: as §2
MDA-MB-231 = assay: Growth inhibition of human MDA-MB-231 cells after 48 hrs by sulforhodamine B assay; format: functional; conditions: MDA-MB-231, 48 h; in short: as §2
786-0 = assay: Growth inhibition of human 786-0 cells after 48 hrs by sulforhodamine B assay; format: functional; conditions: 786-0, 48 h; in short: as §3
NCI/ADR-RES = assay: Growth inhibition of human NCI/ADR-RES cells after 48 hrs by sulforhodamine B assay; format: functional; in short: as §2
U-251 = assay: Growth inhibition of human U251 cells after 48 hrs by sulforhodamine B assay; format: functional; conditions: U-251, 48 h; in short: as §2
HCT-116 = assay: Growth inhibition of human HCT116 cells after 48 hrs by sulforhodamine B assay; format: functional; conditions: HCT-116, 48 h; in short: as §2
A498 = assay: Growth inhibition of human A498 cells after 48 hrs by sulforhodamine B assay; format: functional; conditions: A498, 48 h; in short: as §3
PC-3 = assay: Growth inhibition of human PC3 cells after 48 hrs by sulforhodamine B assay; format: functional; conditions: PC-3, 48 h; in short: as §2
A-375 [3] = assay: Cell cycle arrest in human A375 cells assessed as accumulation at G0/G1 phase at 2 uM after 24 hrs using propidium iodide staining by flow cytometry; format: functional; in short: as §1
HL-60 = assay: Growth inhibition of human HL-60(TB) cells after 48 hrs by sulforhodamine B assay; format: functional; conditions: HL-60, 48 h; in short: as §2
SK-MEL-5 = assay: Growth inhibition of human SK-MEL-5 cells after 48 hrs by sulforhodamine B assay; format: functional; conditions: SK-MEL-5, 48 h; in short: as §2
OVCAR-3 = assay: Growth inhibition of human OVCAR-3 cells after 48 hrs by sulforhodamine B assay; format: functional; conditions: OVCAR-3, 48 h; in short: as §2
OVCAR-8 = assay: Growth inhibition of human OVCAR8 cells after 48 hrs by sulforhodamine B assay; format: functional; conditions: OVCAR-8, 48 h; in short: as §2
IGROV-1 = assay: Growth inhibition of human IGROV1 cells after 48 hrs by sulforhodamine B assay; format: functional; conditions: IGROV-1, 48 h; in short: as §2
MCF7 = assay: Growth inhibition of human MCF7 cells after 48 hrs by sulforhodamine B assay; format: functional; conditions: MCF7, 48 h; in short: as §2
SK-MEL-2 = assay: Growth inhibition of human SK-MEL-2 cells after 48 hrs by sulforhodamine B assay; format: functional; conditions: SK-MEL-2, 48 h; in short: as §2
OVCAR-4 = assay: Growth inhibition of human OVCAR4 cells after 48 hrs by sulforhodamine B assay; format: functional; conditions: OVCAR-4, 48 h; in short: as §2
Hs-578T = assay: Growth inhibition of human Hs 578T cells after 48 hrs by sulforhodamine B assay; format: functional; in short: as §2
A-375 [4] = assay: Cell cycle arrest in human A375 cells assessed as accumulation at G1 phase at 2 uM after 24 hrs using propidium iodide staining by flow cytometry; format: functional; in short: as §1
NCI-H322M = assay: Growth inhibition of human NCI-H322M cells after 48 hrs by sulforhodamine B assay; format: functional; in short: as §2
SF-539 = assay: Growth inhibition of human SF539 cells after 48 hrs by sulforhodamine B assay; format: functional; conditions: SF-539, 48 h; in short: as §2
M14 = assay: Growth inhibition of human M14 cells after 48 hrs by sulforhodamine B assay; format: functional; conditions: M14, 48 h; in short: as §2

COc1cc2c(cc1OCCCCC(=O)Nc1ccc(-c3nc4ccccc4s3)cc1)N=C[C@@H]1CCCN1C2=O
Activity (A-375 [1]): 5.41%
GI50 (HOP-92): 1.74 µM
GI50 (CCRF-CEM): 1.2 µM
GI50 (SK-MEL-28): 2.24 µM
GI50 (Malme-3M): 1.91 µM
GI50 (HCT-15): 2.82 µM
GI50 (UACC-62): 1.74 µM
GI50 (SF-268): 2.04 µM
GI50 (SNB-19): 2.69 µM
GI50 (T47D): 1.95 µM
GI50 (NCI-H522): 0.977 µM
GI50 (KM12): 2.95 µM
GI50 (SN12C): 2.82 µM
GI50 (BT-549): 1.12 µM
GI50 (EKVX): 2.45 µM
GI50 (CAKI-1): 2.19 µM
GI50 (UO-31): 1.66 µM
Activity (A-375 [2]): 6.15%
GI50 (ACHN): 3.02 µM
GI50 (SR): 0.55 µM
GI50 (COLO 205): 1.7 µM
ΔTm (Calf thymus DNA): 0.5 °C
GI50 (SF-295): 0.55 µM
GI50 (HT-29): 2.14 µM
GI50 (MDA-MB-231): 2.09 µM
GI50 (786-0): 1.55 µM
GI50 (NCI/ADR-RES): 11 µM
GI50 (U-251): 1.91 µM
GI50 (HCT-116): 1.86 µM
GI50 (A498): 1.86 µM
GI50 (PC-3): 2.04 µM
Activity (A-375 [3]): 88.44%
GI50 (HL-60): 1.78 µM
GI50 (SK-MEL-5): 1.78 µM
GI50 (OVCAR-3): 1.86 µM
GI50 (OVCAR-8): 1.55 µM
GI50 (IGROV-1): 0.692 µM
GI50 (MCF7): 0.724 µM
GI50 (SK-MEL-2): 1.95 µM
GI50 (OVCAR-4): 2.82 µM
GI50 (Hs-578T): 2.75 µM
Activity (A-375 [4]): 73.34%
GI50 (NCI-H322M): 2.82 µM
GI50 (SF-539): 1.58 µM
GI50 (M14): 1.55 µM
